Source: ChEMBL document CHEMBL1142412, “Bis-(-)-nor-meptazinols as novel nanomolar cholinesterase inhibitors with high inhibitory potency on amyloid-beta aggregation” (J Med Chem, 2008)

How the values were obtained:
Acetylcholinesterase [1] = target: T1, Acetylcholinesterase (Mus musculus, UniProt P21836); experiment: Inhibition of mouse brain AChE
T1 sequence (P21836 whole entry): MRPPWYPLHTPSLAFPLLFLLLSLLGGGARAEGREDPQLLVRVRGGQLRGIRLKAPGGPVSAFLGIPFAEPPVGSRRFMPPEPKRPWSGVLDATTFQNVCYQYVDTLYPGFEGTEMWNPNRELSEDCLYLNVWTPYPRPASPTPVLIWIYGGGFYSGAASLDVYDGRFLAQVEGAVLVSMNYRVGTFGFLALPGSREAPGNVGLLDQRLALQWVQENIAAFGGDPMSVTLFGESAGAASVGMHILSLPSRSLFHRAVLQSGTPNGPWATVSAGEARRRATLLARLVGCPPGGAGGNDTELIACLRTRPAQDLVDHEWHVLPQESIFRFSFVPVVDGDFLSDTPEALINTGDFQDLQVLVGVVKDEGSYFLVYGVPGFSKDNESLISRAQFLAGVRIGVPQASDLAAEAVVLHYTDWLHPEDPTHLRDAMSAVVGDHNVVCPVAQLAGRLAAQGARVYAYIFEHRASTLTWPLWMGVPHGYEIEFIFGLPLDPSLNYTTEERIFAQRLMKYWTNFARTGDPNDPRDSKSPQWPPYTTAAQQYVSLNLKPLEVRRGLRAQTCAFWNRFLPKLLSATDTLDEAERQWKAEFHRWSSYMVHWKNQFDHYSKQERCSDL

Cholinesterase = Cholinesterase (Mus musculus, UniProt Q03311); experiment: Inhibition of mouse serum BChE
How it was run: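 Modified Ellman assay with mouse serum as the enzyme source. Inhibitor at several concentrations, preincubated 20 min at 37 °C with DTNB. Substrate butyrylthiocholine iodide 0.05 mM. ΔA412 read at 25 °C. IC50 by nonlinear regression of log concentration–response. Mean ± SEM of at least three independent measures.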

Mus musculus = species on record: Mus musculus; experiment: Selectivity for mouse brain AChE over mouse serum BChE; format: tissue-based
Acetylcholinesterase [2] = target: T2, Acetylcholinesterase (Homo sapiens, UniProt P22303); experiment: Inhibition of human recombinant AChE-induced amyloid beta aggregation at 200 uM by thioflavin T fluorescence method
How it was run: (§1)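 Aβ(1–40), stock from HFIP, dissolved in DMSO, final 230 µM, incubated 48 h at room temperature in 0.215 M sodium phosphate pH 8.0 with human recombinant AChE (final 2.3 µM, Aβ:AChE 100:1) ± inhibitor. […] Run in duplicate.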

Acetylcholinesterase [3] = target: T2, Acetylcholinesterase; experiment: Inhibition of human recombinant AChE-induced amyloid beta aggregation at 100 uM by thioflavin T fluorescence method; how it was run: as §1
Acetylcholinesterase [4] = target: T2, Acetylcholinesterase; experiment: Inhibition of human recombinant AChE-induced amyloid beta aggregation by thioflavin T fluorescence method; how it was run: as §1

T2 sequence (P22303 whole entry): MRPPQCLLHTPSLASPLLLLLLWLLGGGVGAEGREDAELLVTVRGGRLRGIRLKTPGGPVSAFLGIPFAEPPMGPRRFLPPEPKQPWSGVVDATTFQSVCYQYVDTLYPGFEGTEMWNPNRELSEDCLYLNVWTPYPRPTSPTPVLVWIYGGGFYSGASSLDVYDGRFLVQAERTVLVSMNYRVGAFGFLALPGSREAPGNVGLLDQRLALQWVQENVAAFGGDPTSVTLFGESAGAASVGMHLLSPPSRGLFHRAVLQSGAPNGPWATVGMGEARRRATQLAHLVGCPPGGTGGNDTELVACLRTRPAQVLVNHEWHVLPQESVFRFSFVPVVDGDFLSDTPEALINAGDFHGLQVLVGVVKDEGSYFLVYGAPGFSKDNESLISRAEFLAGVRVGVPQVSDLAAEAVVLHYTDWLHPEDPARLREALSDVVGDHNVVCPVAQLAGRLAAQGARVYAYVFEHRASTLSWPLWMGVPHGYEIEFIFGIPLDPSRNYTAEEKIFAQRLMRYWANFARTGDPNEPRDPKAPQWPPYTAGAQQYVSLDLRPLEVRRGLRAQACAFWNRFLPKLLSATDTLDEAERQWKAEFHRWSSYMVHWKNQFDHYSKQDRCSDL
Chain of Cholinesterase (Q03311 whole entry): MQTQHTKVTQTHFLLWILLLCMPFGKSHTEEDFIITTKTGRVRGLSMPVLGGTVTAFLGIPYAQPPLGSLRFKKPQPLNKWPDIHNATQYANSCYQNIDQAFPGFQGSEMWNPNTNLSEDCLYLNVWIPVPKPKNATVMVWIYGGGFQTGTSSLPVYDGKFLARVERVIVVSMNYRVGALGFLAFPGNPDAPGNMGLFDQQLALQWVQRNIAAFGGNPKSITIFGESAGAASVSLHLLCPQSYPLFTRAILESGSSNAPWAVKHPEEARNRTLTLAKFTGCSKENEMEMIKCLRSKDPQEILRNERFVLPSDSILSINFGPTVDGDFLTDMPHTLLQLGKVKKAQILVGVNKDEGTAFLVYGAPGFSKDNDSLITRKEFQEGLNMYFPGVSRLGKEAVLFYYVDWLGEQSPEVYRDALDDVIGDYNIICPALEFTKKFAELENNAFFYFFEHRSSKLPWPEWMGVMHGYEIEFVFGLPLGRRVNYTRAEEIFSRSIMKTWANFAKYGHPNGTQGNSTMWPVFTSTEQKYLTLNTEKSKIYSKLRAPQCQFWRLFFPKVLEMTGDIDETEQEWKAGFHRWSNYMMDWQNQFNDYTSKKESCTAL

Compound	Ratio IC50 (Mus musculus)	inhibition (Acetylcholinesterase [2]) [%]	inhibition (Acetylcholinesterase [3]) [%]	further results
CCC1(c2cccc(O)c2)CCCCN(C)C1 (single isomer, unassigned; (-)) [MEPTAZINOL]	0.37	0		IC50 (Acetylcholinesterase [1]): 41 µM; IC50 (Cholinesterase): 15 µM
CCC1(c2cccc(O)c2)CCCCN(CCCCCN2CCCC[C@@](CC)(c3cccc(O)c3)C2)C1 (single isomer, unassigned; (-))	0.048			IC50 (Acetylcholinesterase [1]): 1 µM; IC50 (Cholinesterase): 0.192 µM
CC[C@@]1(c2cccc(O)c2)CCCCN(CCCCCCCN2CCCC[C@@](CC)(c3cccc(O)c3)C2)C1	0.38			
CC[N+](C)(CC)CCC[n+]1c(-c2ccccc2)c2cc(N)ccc2c2ccc(N)cc21		98.6	85.6	
CC[C@@]1(c2cccc(O)c2)CCCCN(CCN2CCCC[C@@](CC)(c3cccc(O)c3)C2)C1	0.0029			
CC[C@@]1(c2cccc(O)c2)CCCCN(CCCCCCCCCN2CCCC[C@@](CC)(c3cccc(O)c3)C2)C1	2.6	99.2	90.8	IC50 (Acetylcholinesterase [4]): 16.6 µM
CC[C@@]1(c2cccc(O)c2)CCCCN(CCCCCCCCCCN2CCCC[C@@](CC)(c3cccc(O)c3)C2)C1	1.8	98.4	95.8	IC50 (Acetylcholinesterase [4]): 5.8 µM
CC[C@@]1(c2cccc(O)c2)CCCCN(CCCCCCCCN2CCCC[C@@](CC)(c3cccc(O)c3)C2)C1	0.8	15.2	0	
CC[C@@]1(c2cccc(O)c2)CCCCN(CCCCCCN2CCCC[C@@](CC)(c3cccc(O)c3)C2)C1	0.098			
CC[C@@]1(c2cccc(O)c2)CCCCN(CCCCCCCCCCCN2CCCC[C@@](CC)(c3cccc(O)c3)C2)C1	3.1			
CC[C@@]1(c2cccc(O)c2)CCCCN(CCCN2CCCC[C@@](CC)(c3cccc(O)c3)C2)C1	0.0031			
CC[C@@]1(c2cccc(O)c2)CCCCN(CCCCCCCCCCCCN2CCCC[C@@](CC)(c3cccc(O)c3)C2)C1	2.4			
CC[C@@]1(c2cccc(O)c2)CCCCN(CCCCN2CCCC[C@@](CC)(c3cccc(O)c3)C2)C1	0.0049			
